# Most compounds without a hit are left out; they make up all but 3.7% or so of the library.
# HCV NS3 hel inh: inhibitors of Hepatitis C virus NS3 helicase. NS3 helicase DNA unwinding, Cy5 molecular beacon fluorescence. inhibition, % at 10.9 µM. hit rate 0.56% among 290,000;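 active = inhibition above the mean of all tested compounds plus 3 SD, set per campaign, cut at about 35% in these data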
#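 System: Hepatitis C virus NS3 helicase domain fragment enzyme | Reagent: Annealed dual-labelled DNA beacon duplex, ATP-started | Compound dosing: 10.9 µM single point, 0.8% DMSO | Incubation: 1 h reaction at 25 °C, ATP-initiated | Technique: Cy5 fluorescence | Evaluation: Percent inhibition from t60/t0 fluorescence ratio | Benchmarks: Low DMSO, high thioflavine S at 110 µM | Replication: Singlicate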
# core dimer inh: HCV core protein dimerization inhibition | hit rate 0.33% among 300,000 | TR-FRET GST/Flag-core106 dimerization, 1536-well | inhibition, % at 5 µM;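 active = inhibition above the mean of all tested compounds plus 3 SD, set per screening campaign, cut at about 45% in these data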
#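 System: GST-tagged and Flag-tagged HCV core protein residues 1-106 / Input: core106 proteins, GST 13.5 nM and Flag 17 nM / Buffer or medium: KF-containing HEPES buffer, pH 7.45, DTT, CHAPS, BSA / Probe or stimulus: Eu-anti-GST and XL665-anti-Flag labelled anti-tag antibodies / Schedule: 4 h, 22.5 °C incubation / Technique: TR-FRET 671 and 617 nm emission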
# rCAG binder: binds r(CAG) RNA repeats; r(CAG) RNA repeat, TO-PRO-1 dye displacement fluorescence; inhibition, % at 3 µM; hit rate 1.3% among 370,000;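 active = inhibition above the plate cutoff, the mean of all test compounds on that plate plus 3 SD, cut at about 35% in these data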;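 note: higher means more dye released from RNA so lower well fluorescence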
# TAAR1 ag: human TAAR1 agonism; Q96RJ0; CHO RD-HGA16 TAAR1, Fluo-8 calcium fluorescence; vehicle wells 0%, saturating PEA agonist 100%; activation, % at 3 µM; hit rate 0.99% among 360,000; AID 624467;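 active = activation above the mean activation of all test compounds in the run plus 3 SD, cut at about 38% in these data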
# Target sequence (Q96RJ0 whole entry, looked up): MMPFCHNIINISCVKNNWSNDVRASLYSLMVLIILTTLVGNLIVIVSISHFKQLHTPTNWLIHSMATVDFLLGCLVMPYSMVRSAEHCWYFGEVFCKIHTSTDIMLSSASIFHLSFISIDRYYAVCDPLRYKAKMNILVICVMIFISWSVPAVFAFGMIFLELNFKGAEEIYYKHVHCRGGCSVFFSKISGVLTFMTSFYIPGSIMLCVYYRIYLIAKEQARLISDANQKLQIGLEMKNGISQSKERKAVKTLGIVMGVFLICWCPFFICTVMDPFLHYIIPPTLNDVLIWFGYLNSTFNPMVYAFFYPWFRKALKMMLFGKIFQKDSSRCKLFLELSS
#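 System: CHO RD-HGA16 cells carrying human TAAR1 plus Gα16; Incubation: 17-24 h seeding, 75 min 37 °C dye, 30 min RT; Measured by: Fluo-8 fluorescence, 5 s baseline then 140 s kinetic read; Control set: DMSO and PEA EC100; Replication: single well for each compound.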
# TAAR1 antag: human TAAR1 antagonism; inhibition, % at 3 µM; CHO RD-HGA16 TAAR1, Fluo-8 calcium fluorescence, antagonist; Q96RJ0; hit rate 1.5% among 360,000;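 active = inhibition above a per-plate cutoff, the mean inhibition of test compounds on that plate plus 3 SD, cut at about 49% in these data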
#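 Test system: CHO RD-HGA16 cells bearing hTAAR1 | Reagent: β-PEA, EC80 | Compound dosing: 3 µM, single point | Schedule: Dye loading 75 min at 37 °C, then 30 min room temperature | Signal: Calcium fluorescence with Fluo-8 | Evaluation: Percent inhibition of PEA-evoked calcium signal, max/basal emission ratio | Control set: DMSO-only wells and EC80 β-PEA-stimulated wells | Repeats: Singlicate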
# Numbers stand for hits; – = inactive; · = no result shown.
SMILES,HCV NS3 hel inh,core dimer inh,rCAG binder,TAAR1 ag,TAAR1 antag
COc1ccc(NS(=O)(=O)c2cccc(C(=O)NCC3(N4CCOCC4)CCCCC3)c2)cc1,–,–,–,–,–
COC(=O)c1cc(=O)n(Cc2ccco2)c(=Nc2ccccc2)s1,·,·,–,–,–
Cc1cccc(OC(C)CCN2CCC(C(O)(c3ccccc3)c3ccccc3)CC2)c1 (stereo not drawn),·,·,–,·,·
Cc1nc2scc(-c3ccc(Cl)cc3)c2c(=O)n1N,–,–,–,–,–
O=C(CCc1ccc(S(=O)(=O)N2CCOCC2)cc1)N/N=C/c1ccc(F)cc1F,–,–,–,–,–
COc1ccc2c(c1)CNC2CS(=O)(=O)NCc1ccccc1 (stereo not drawn),·,·,–,·,·
OC[C@@H]1CN(Cc2cccc3ccccc23)C[C@H](n2cnc3c(NCc4ccco4)ncnc32)O1,·,·,–,–,65.5
COC(=O)[C@]12CCCCC=C1N(Cc1ccc3c(c1)OCO3)C(=O)[C@H](CC(=O)N1CCCCC1)C2,·,·,–,–,52.3
COc1ccc(C(=O)OCCCN(C)C2CN(Cc3cn(Cc4cccc(F)c4)nn3)S(=O)(=O)C2)cc1OC (stereo not drawn),·,·,–,·,·
COC(=O)C1=C(C)NC(C)=C(C(=O)OC)C1c1ccc(-c2cc(Cl)ccc2Cl)o1,–,–,–,–,–
COC(=O)c1cc2c(c3c4cc(C)ccc4n(S(=O)(=O)c4ccc(OC)cc4)c13)C(=O)N(Cc1ccccc1)C2,·,·,–,–,–
NNC(=O)CNC(c1ccccc1)c1cc(Br)ccc1NC(=O)c1ccccc1Br (stereo not drawn),–,–,–,–,53
CCCc1ccc(OCC(=O)Nc2cc(S(=O)(=O)CC)ccc2O)cc1,–,–,35,–,–
C[C@H](O)[C@@H]1C(=O)N2CCc3c([nH]c4c(-c5ccccc5)cccc34)[C@@H]2C[C@@H]1N(C)C(=S)NCCc1ccccc1,·,·,–,–,–
COc1ccc(-c2cc3nc(-c4ccccc4)cc(N4CCC(O)CC4)n3n2)cc1,–,–,–,–,49.2
CC(C)C[C@H]1COc2cccc(F)c2S(=O)(=O)N1Cc1cn(Cc2ccco2)nn1,·,·,–,·,·
COc1cccc(NC(=O)c2oc3ccc(S(=O)(=O)N4CCOCC4)cc3c2C)c1,–,–,–,–,52
O=C(Nc1ccccc1)Nc1ccccc1,·,·,–,39.3,–
O=C(CSc1nnc(-c2ccccc2)n1-c1ccccc1)NN=Cc1ccc(-c2ccccc2)cc1,·,·,–,·,·
C=C(C)C(=O)Nc1cccc(C2=NOC3(C2)C[C@@H](C(N)=O)N(C(=O)[C@H]2CCC(=O)N2)C3)c1 (stereo partly drawn),·,81,–,–,–
CCN(CC)c1c2c(nc3ncnn13)CCCC2,·,·,–,·,·
CC(C)CNC(=O)C1Nc2ccc(OC(F)(F)F)cc2C2C=CCC12 (stereo not drawn),·,–,–,–,–
CCN(CC)CCNC(=O)c1ccc2c(c1NCCO)C(=O)c1ccccc1C2=O,–,–,–,–,–
Cc1cc(N2CCN(S(C)(=O)=O)C[C@H]2C)ccc1N1CCN(Cc2ccccc2)[C@H](C)C1,·,·,–,–,–
O=C(NC(=S)Nc1cc([N+](=O)[O-])ccc1O)c1ccc2c(c1)OCO2,–,–,–,–,–
SMILES,HCV NS3 hel inh,core dimer inh,rCAG binder,TAAR1 ag,TAAR1 antag
CC(C)NS(=O)(=O)c1ccc(Oc2ncc(C(F)(F)F)cc2Cl)cc1,–,–,–,–,–
CN(CC(=O)Nc1cccc(F)c1)C(=O)c1cccc(-n2cccc2)c1,·,64,–,–,–
Cc1nn(C)c(C)c1/C=N/N=C1\CCC2C3CCc4cc(O)ccc4C3CCC12C (stereo not drawn),–,–,–,–,62.8
C=CCSc1nnc2c(n1)OC(c1c(C)[nH]n(-c3ccccc3)c1=O)Nc1ccccc1-2 (stereo not drawn),–,–,40.9,–,–
COc1ccc(NC(=O)CSc2nc3ccsc3c(=O)n2CCCCCC(=O)O)cc1,–,–,–,–,50
COc1ccc(/C(O)=C/C(=O)C(=O)NNC(=O)C(O)(c2ccccc2)c2ccccc2)cc1,–,–,44,–,–
CS(=O)(=O)c1ccc2nc(NC(=O)Nc3ccc(Cl)c(Cl)c3)sc2c1,–,–,–,–,–
CC(SC(=S)N1CCOCC1)C(=O)O (stereo not drawn),–,–,–,–,–
S=C1NC2=C(CCCC2=C2SCCS2)C(c2ccccc2)N1 (stereo not drawn),–,46,–,–,–
CCC1CN(C(=O)N2CCC(C(=O)NCc3ccccc3OC)CC2)c2ccccc2O1 (stereo not drawn),–,–,–,–,–
COc1ccc(NS(=O)(=O)c2ccc(C(=O)NCC3(N4CCOCC4)CCCCC3)cc2)cc1,·,·,–,57.4,–
Nc1ccc2nc3c(=O)n(CCc4ccccc4)c(=O)[nH]c3nc2c1,–,–,–,56.3,–
CCCCS(=O)(=O)NC(=O)C1(C)CCN1C(=O)C/C=C/c1ccccc1 (stereo not drawn),·,·,–,–,–
COCCN1C(=O)C2=C(C1=O)C1N(C)c3ccccc3[C@@]13C[C@@H](CO)N(C(C)=O)C3=N2 (stereo partly drawn),·,·,–,·,·
COC(=O)[C@]12C[C@H](CC(=O)NCc3cccc4ccccc34)C(=O)N(Cc3ccc(Cl)cc3Cl)C1=C[C@H](C(C)(C)C)O[C@@H]2C,·,·,–,·,·
CN(CC(=O)Nc1cccc(F)c1)C(=O)c1ccc2c(c1)CC(c1ccccc1)OC2=O (stereo not drawn),·,·,–,–,58
Cc1ccc2c(c1)nnn2C1CCN(S(=O)(=O)c2cccc(S(=O)(=O)N(C)C)c2)CC1,–,–,–,–,56.2
O=C(Nc1ccccc1N1CCOCC1)C1(c2ccc(Cl)cc2)CCC1,–,–,–,41.1,–
COc1ccc(S(=O)(=O)NCC(=O)N2CCN(c3ccccn3)CC2)c(OC)c1,·,·,–,·,·
COc1cc(/C=C/C(=O)/C=C(O)/C=C/c2ccc(O)c(OC)c2)ccc1O,·,·,–,43.9,65.3
CCOc1cccc2sc(N(CCCN(C)C)C(=O)c3ccc(S(=O)(=O)N(C)Cc4ccccc4)cc3)nc12,–,–,–,–,53.8
CCCCCCCCN1CCS(=O)(=O)N(Cc2ccc(Cl)cc2)C(C(=O)OC)C1 (stereo not drawn),·,·,–,·,·
CC(C)c1ccccc1NC(=O)COC(=O)c1c2c(nc3ccccc13)CCN(Cc1ccccc1)C2,–,–,–,–,58.9
CN(CC(=O)Nc1sccc1C#N)C1CCCCC1,–,51,–,–,–
COCc1cc(N2CCN(C(=O)OC(C)(C)C)C[C@H]2C)ccc1N1CC[C@H](O)C1,·,·,–,–,–
COc1ccc(-c2cc(C(=O)N/N=C/c3ccc4c(c3)OCO4)c3ccccc3n2)c(OC)c1,–,–,–,–,–
Cc1ccc(Cl)cc1N1CCN(C(=O)c2cc3c(=O)[nH]c4ccccc4c3n2C)CC1,–,–,–,–,51
CCCC1/C(=N/O)CC(c2ccccc2)NC1c1ccccc1 (stereo not drawn),–,–,–,–,57.4
Nc1ccn([C@@H]2O[C@H](C(=O)NCC(=O)N3CCOCC3)[C@@H](O)[C@H]2O)c(=O)n1,·,·,–,–,–

# Bioassay records (PubChem BioAssay)
